Screening results: PubChem BioAssay, The Scripps Research Institute Molecular Screening Center
OX1R antag-1 – blocks the human orexin 1 receptor | 330,000 compounds, 1.8% hits | inhibition, % at 6.6 µM | OX1R-expressing cells, FRET antagonist read-out; in the data active = inhibition mostly above about 38%, no sharp cut-off; inactive = mostly below about 40%
Target sequence (O43613 whole entry, looked up): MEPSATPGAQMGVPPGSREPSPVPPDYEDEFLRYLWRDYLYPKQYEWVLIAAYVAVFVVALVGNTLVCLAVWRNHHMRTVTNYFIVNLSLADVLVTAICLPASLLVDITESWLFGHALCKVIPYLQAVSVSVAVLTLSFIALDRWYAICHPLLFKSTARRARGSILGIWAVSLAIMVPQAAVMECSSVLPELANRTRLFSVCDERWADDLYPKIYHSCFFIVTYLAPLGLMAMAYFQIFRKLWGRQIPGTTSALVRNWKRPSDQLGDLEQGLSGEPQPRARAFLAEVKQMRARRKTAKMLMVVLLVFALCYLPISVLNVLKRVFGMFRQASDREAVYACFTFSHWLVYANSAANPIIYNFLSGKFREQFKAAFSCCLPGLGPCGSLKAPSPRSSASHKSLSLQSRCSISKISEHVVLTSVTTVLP
TAAR1 ag – agonists of human TAAR1; Q96RJ0; CHO RD-HGA16 TAAR1, Fluo-8 calcium fluorescence; vehicle wells 0%, saturating PEA agonist 100%; activation, % at 3 µM; 360,000 compounds, 0.99% hits; AID 624467;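 active = activation above the mean activation of all test compounds in the run plus 3 SD, cut at about 38% in these data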
Target sequence (Q96RJ0 whole entry, looked up): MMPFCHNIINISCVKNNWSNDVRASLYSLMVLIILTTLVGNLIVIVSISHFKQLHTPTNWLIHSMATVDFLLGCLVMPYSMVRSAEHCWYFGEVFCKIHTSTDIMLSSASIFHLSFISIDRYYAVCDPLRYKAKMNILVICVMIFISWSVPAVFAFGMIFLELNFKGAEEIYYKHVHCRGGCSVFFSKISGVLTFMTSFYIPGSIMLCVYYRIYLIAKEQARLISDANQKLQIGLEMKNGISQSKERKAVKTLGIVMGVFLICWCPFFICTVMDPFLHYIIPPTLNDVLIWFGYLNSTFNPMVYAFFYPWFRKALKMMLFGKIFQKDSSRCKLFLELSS
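test system = CHO RD-HGA16 cells carrying human TAAR1 plus Gα16 | schedule = 17-24 h seeding, 75 min 37 °C dye, 30 min RT | compound dosing = 3 µM single concentration | control set = DMSO and PEA EC100 | replicates = n 1 | signal = Fluo-8 fluorescence, 5 s baseline then 140 s kinetic read | measure = percent activation vs PEA EC100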
CHO parental Ca – counter-screen for OX1R antagonists: effect in parental CHO cells; parental CHO-K1, ATP-induced calcium, Fluo-8 fluorescence; inhibition, % at 5.6 µM; 330,000 compounds, 0.63% hits;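 active = inhibition above that plate's mean sample inhibition plus 3 SD, cut at about 26% in these data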
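Assay system: untransfected parental CHO cell line. Also added: ATP agonist challenge. Dosing: one dose, 5.6 µM nominal. Measured by: Fluo-8 fluorescence. Read-out: % inhibition. Benchmarks: ATP wells versus no-ATP DMSO wells. Repeats: no replicates.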
OX1R antag-2 – antagonists of human orexin 1 receptor. O43613. CHO/OX1R cells, Fluo-8 calcium fluorescence, orexin A. inhibition, % at 5 µM. 330,000 compounds, 0.43% hits;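 active = inhibition above its plate's threshold, mean inhibition of all tested compounds on the plate plus 3 SD, cut at about 37% in these data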
TAAR1 antagonist – human TAAR1 antagonism | AID 624466 | CHO RD-HGA16 TAAR1, Fluo-8 calcium fluorescence, antagonist | inhibition, % at 3 µM | 360,000 compounds, 1.5% hits;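 active = inhibition above a per-plate cutoff, the mean inhibition of test compounds on that plate plus 3 SD, cut at about 49% in these data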
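test system = CHO RD-HGA16 cells bearing hTAAR1 | replication = singlicate | controls = DMSO-only wells and EC80 β-PEA-stimulated wells | reagent = EC80 β-phenethylamine stimulus | read-out basis = percent inhibition of PEA-evoked calcium signal, max/basal emission ratio | schedule = seeding 17-24 h prior, 75-min 37 °C, 30-min RT dye loading | signal = kinetic Fluo-8 calcium fluorescence measurement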
GPR7 antagonist – antagonists of human GPR7 (neuropeptides B/W receptor 1); P48145; GPR7-expressing cells, fluorescence antagonist assay; inhibition, % at 4.4 µM; 290,000 compounds, 1.1% hits; AID 1861; in the data active = inhibition above about 16%, passing the limit was not always enough;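 also: cells stimulated with the agonist NPW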
nonsel antag count – counter-screen for TAAR1 antagonists: nonselective antagonists. shares compounds with TAAR1 antagonist. counterscreen cell line, calcium fluorescence, antagonist mode. inhibition, % at 3 µM. 2,400 compounds, 77% hits. AID 651780; in the data active = inhibition above about 22%;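 also: CHO-Ga16 host cells stimulated with ATP at an EC80 level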
TAAR1 ant conf – confirmation of human TAAR1 antagonists | shares compounds with TAAR1 antagonist | TAAR1-expressing cells, fluorescence antagonist read-out | inhibition, % at 3 µM | 2,400 compounds, 40% hits; in the data active = inhibition above about 49%;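 also: CHO-Ga16 host cells challenged with agonist PEA near its EC80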
Ga16 ag counter – nonselective Ga16 agonism, counter-screen. shares compounds with TAAR1 antagonist. Ga16-expressing cells, calcium fluorescence, agonist counterscreen. activation, % at 3 µM. 2,400 compounds, 18% hits; in the data active = activation above about 12%
TAAR1 ag counter – activates human TAAR1 in antagonist counter-screen; activation, % at 3 µM; hTAAR1 cell line, fluorescence activation, agonist mode; shares compounds with TAAR1 antagonist; 2,400 compounds, 2% hits; in the data active = activation above about 37%;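 also: CHO cells stably expressing TAAR1 with calcium dye readout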
Large screens that a line does not name were inactive (follow-up assays come after a bar, where shown). Only some compounds are listed: those with a hit (about 4.6% of all), similar ones and a draw of the others.

CSc1ccc(CCNC(=O)c2ccc(CS(=O)Cc3ccc(Cl)cc3)o2)cc1 (centres undefined)	TAAR1 antagonist 53 | nonsel antag count 32 | TAAR1 ant conf inactive | Ga16 ag counter inactive | TAAR1 ag counter inactive
CC(C)(C)OC(=O)CNC(=O)c1[nH]cnc1C(=O)NCCCCCNC(=O)OC(C)(C)C	TAAR1 antagonist 68 | nonsel antag count 41 | TAAR1 ant conf 60 | Ga16 ag counter 16 | TAAR1 ag counter inactive
O=C(NCCc1ccc(F)cc1)c1cccc(NC(=O)c2ccccc2)c1	TAAR1 antagonist 61 | nonsel antag count 33 | TAAR1 ant conf 51 | Ga16 ag counter inactive | TAAR1 ag counter inactive
CC(/C=C(\NC(=O)c1ccccc1)C(=O)N=Nc1c(O)[nH]c2ccc(C)cc12)=C\c1ccccc1	TAAR1 antagonist 65 | nonsel antag count inactive | TAAR1 ant conf inactive | Ga16 ag counter inactive | TAAR1 ag counter inactive
CCOc1ccccc1NC(=O)c1cc(-c2ccncc2)nc2c(Cl)cccc12	TAAR1 antagonist 70.5 (no result: OX1R antag-1, CHO parental Ca, OX1R antag-2) | nonsel antag count inactive | TAAR1 ant conf inactive | Ga16 ag counter inactive | TAAR1 ag counter inactive
COc1cc(C(=O)c2ccccc2C(=O)O)c(OC)c2c1CCCC2	none (no result: OX1R antag-1, CHO parental Ca, OX1R antag-2, GPR7 antagonist)
COc1cc(C)ccc1OCc1cc(C(=O)N2C[C@H]3CC[C@H]2C3)no1	TAAR1 antagonist 102.4 | nonsel antag count inactive | TAAR1 ant conf inactive | Ga16 ag counter inactive | TAAR1 ag counter inactive
CCOC(=O)c1c(C)[nH]c(C(=O)N/N=C/c2cccc(OC)c2)c1C	TAAR1 antagonist 55 | nonsel antag count inactive | TAAR1 ant conf inactive | Ga16 ag counter inactive | TAAR1 ag counter inactive
CN(C)c1ncnc2c1ncn2[C@H]1CN(Cc2ccc(-c3ccccc3)cc2)C[C@@H](CO)O1	none (no result: OX1R antag-1, CHO parental Ca, OX1R antag-2, GPR7 antagonist)
O=C(CSc1nncn1-c1ccccc1)NC1CCCCC1	none
O=C(Nc1cccc(C(=O)Nc2ccc(Br)cc2)c1)c1ccccc1	TAAR1 antagonist 76 | nonsel antag count 44 | TAAR1 ant conf 57 | Ga16 ag counter inactive | TAAR1 ag counter inactive
Cc1ccc2nc(NC(=O)C3CC3C)sc2c1 (centres undefined)	none
Fc1cc(F)cc(Nc2nc(Cl)nc(NC3CCCC3)n2)c1	TAAR1 antagonist 56 (no result: GPR7 antagonist) | nonsel antag count inactive | TAAR1 ant conf inactive | Ga16 ag counter inactive | TAAR1 ag counter inactive
COc1ccc(-c2ccc(C(=O)Nc3cc(OC)c(OC)c(OC)c3)c3occc23)c(C)c1	TAAR1 antagonist 61 (no result: OX1R antag-1, CHO parental Ca, OX1R antag-2, GPR7 antagonist) | nonsel antag count 30 | TAAR1 ant conf 49 | Ga16 ag counter inactive | TAAR1 ag counter inactive
O=C1[C@H]2[C@@H](/C=C/c3ccccc3)N3C(=O)CN(Cc4ccccn4)C(=O)[C@@]3(Cc3ccccc3)[C@H]2C(=O)N1c1ccccc1	TAAR1 antagonist 69.7 | nonsel antag count 28.1 | TAAR1 ant conf inactive | Ga16 ag counter inactive | TAAR1 ag counter inactive
COc1cccc(OC)c1C(=O)Nc1ccc2c3c(cccc13)CC2	none
CCN=C(NCC)SC1CC(=O)N(c2ccc(OC)cc2)C1=O (centres undefined)	TAAR1 antagonist 65 | nonsel antag count 30 | TAAR1 ant conf 55 | Ga16 ag counter 12 | TAAR1 ag counter inactive
O=[N+]([O-])c1ccc2[nH]c(O)c(N=NC(=S)NCC3CCCO3)c2c1 (centres undefined)	none
CCCOc1ccc(C(=O)NCC2OCCc3ccccc32)cc1OC (centres undefined)	none
Cc1cc(NC(=O)CSCC(=O)Nc2ccc(Cl)c(C(F)(F)F)c2)no1	none (no result: GPR7 antagonist)
O=C(Nc1ccccc1)N(CCCN1CCOCC1)Cc1cccs1	none
O=C(C(=O)N1CCC(CNC(=O)C2COc3ccccc3O2)CC1)c1cc2ccccc2o1 (centres undefined)	none (no result: OX1R antag-1, CHO parental Ca, OX1R antag-2, GPR7 antagonist)
O=C(COC(=O)c1ccc(O)cc1)Nc1cc(S(=O)(=O)N2CCCCCC2)ccc1Cl	TAAR1 antagonist 62 (no result: OX1R antag-1, CHO parental Ca, OX1R antag-2, GPR7 antagonist) | nonsel antag count 38 | TAAR1 ant conf 52 | Ga16 ag counter inactive | TAAR1 ag counter inactive
Cc1ccc(CN(C(=O)c2ccc(Cl)c([N+](=O)[O-])c2)C2CCS(=O)(=O)C2)o1 (centres undefined)	none
O=C(Nc1cccc2c1CCCC2)c1ccccc1Cl	none
CCOc1ccccc1N1CCN(C2=C(NS(=O)(=O)c3cccs3)C(=O)c3ccccc3C2=O)CC1	none
CCOc1ccc(CC(=N)C2=C(O)CC(C)(C)CC2=O)cc1OCC	none
CC1C(=O)N(Cc2cn(CCC3OCCO3)nn2)CCS(=O)(=O)N1Cc1ccc(-c2ccc(Cl)c(Cl)c2)cc1 (centres undefined)	TAAR1 antagonist 75 (no result: OX1R antag-1, CHO parental Ca, OX1R antag-2, GPR7 antagonist) | nonsel antag count 38 | TAAR1 ant conf inactive | Ga16 ag counter 15 | TAAR1 ag counter inactive
O=C(NCCc1c[nH]c2ccccc12)c1ccc(-n2cnnn2)cc1	none
CCOC(=O)N1CCN(S(=O)(=O)N2CCCC(C(=O)NCCCN3CCCCC3CC)C2)CC1 (centres undefined)	none
COc1cc(C(=O)Nc2nc(-c3cccs3)cs2)cc(OC)c1OC	OX1R antag-1 49, TAAR1 antagonist 83 | nonsel antag count 45 | TAAR1 ant conf 62 | Ga16 ag counter 16 | TAAR1 ag counter inactive
CCC(=O)N1CCc2cc(S(=O)(=O)N3CCN(c4cc(C)ccc4C)CC3)ccc21	none (no result: TAAR1 ag, TAAR1 antagonist)
CC1(C)CSC(C)(C)C(=O)N1	none (no result: OX1R antag-1, CHO parental Ca, OX1R antag-2, GPR7 antagonist)
CCOc1ccc(-c2ccc(/C=C3/C(=N)N4C(C)=CSC4=NC3=O)o2)c([N+](=O)[O-])c1	TAAR1 antagonist 59 | nonsel antag count 38 | TAAR1 ant conf 50 | Ga16 ag counter inactive | TAAR1 ag counter inactive
CCN(CC)C(=O)c1ccc(C(=O)Nc2ccc(F)cc2)cc1	none (no result: GPR7 antagonist)
Cc1ccc(C)c(S(=O)(=O)N2CCCC2CNC(=O)C(=O)NCCc2ccccc2)c1 (centres undefined)	OX1R antag-1 38.1, TAAR1 antagonist 68.5 (no result: GPR7 antagonist) | nonsel antag count 30.7 | TAAR1 ant conf inactive | Ga16 ag counter inactive | TAAR1 ag counter inactive
O=c1oc(C2(O)CCCCC2)cc2ccc(/C=C/c3ccc(F)cc3)cc12	TAAR1 antagonist 63 (no result: GPR7 antagonist) | nonsel antag count 26 | TAAR1 ant conf inactive | Ga16 ag counter inactive | TAAR1 ag counter inactive
